Assay results reported in ChEMBL document CHEMBL1154266, “Synthesis, conformational analysis, and biological evaluation of 19-nor-vitamin D3 analogues with A-ring modifications” (J Med Chem, 2009).
Several values for one entry are separate records, joined by “and”; a condition that tells them apart may be missing. Equal entries are not always repeated.

Columns and labels:
[1] = molecular target: T1, Vitamin D3 receptor (Sus scrofa) (UniProt A3RGC1); test: Displacement of [3H]1-alpha,25-(OH)2D3 from VDR in pig intestinal mucosa at EC50 relative to 1-alpha,25-(OH)2D3; type: tissue-based
T1 sequence (whole entry): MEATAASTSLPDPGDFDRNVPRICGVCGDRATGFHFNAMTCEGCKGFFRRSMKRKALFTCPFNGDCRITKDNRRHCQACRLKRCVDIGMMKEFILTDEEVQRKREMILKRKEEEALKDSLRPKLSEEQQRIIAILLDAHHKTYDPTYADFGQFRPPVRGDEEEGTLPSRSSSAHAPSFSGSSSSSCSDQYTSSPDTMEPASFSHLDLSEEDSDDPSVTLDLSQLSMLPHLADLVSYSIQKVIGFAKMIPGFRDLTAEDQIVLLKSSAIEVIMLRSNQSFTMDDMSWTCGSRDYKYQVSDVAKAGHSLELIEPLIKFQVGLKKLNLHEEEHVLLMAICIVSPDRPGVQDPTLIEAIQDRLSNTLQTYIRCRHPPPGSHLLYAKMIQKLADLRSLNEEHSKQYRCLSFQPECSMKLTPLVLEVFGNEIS
Summary of the method: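 Binding to vitamin D receptor (VDR), […]. Values are mean ± SD, n = 3.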

MCF7 [2] = test: Antiproliferative activity against human MCF7 cells at EC50 after 72 hrs by [3H]thymidine incorporation assay relative to 1-alpha,25-(OH)2D3; type: functional
Summary of the method: (§1)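 MCF-7 breast cancer cells; proliferation read by [³H]thymidine incorporation. Inhibition was scored at 10^-6 M, and the concentration giving half-maximal response was derived. Values are mean ± SD, n = 3.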

[3] = molecular target: T1, Vitamin D3 receptor (Sus scrofa); test: Ratio of 1-alpha,25-(OH)2D3 to compound affinity for binding to VDR in pig intestinal mucosa
Mus musculus [4] = test: Toxicity in NMRI mouse assessed as induction of calcemic effect at 20 ug/kg, ip daily for 7 consecutive days measured after day 7 by colorimetric assay; type: organism-based; settings: in vivo, 0.02 mg/kg
Summary of the method: (§2)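 Mice received a daily injection of compound. The calcemic effect was read as the percent increase in serum calcium levels.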

Mus musculus [5] = test: Toxicity in NMRI mouse assessed as induction of calcemic effect at 40 ug/kg, ip daily for 7 consecutive days measured after day 7 by colorimetric assay; type: organism-based; settings: in vivo, 0.04 mg/kg; summary of the method: as §2
Mus musculus [6] = test: Toxicity in NMRI mouse assessed as increase in serum calcium level at 100 ug/kg, ip daily for 7 consecutive days measured after day 7 by colorimetric assay; type: organism-based; settings: in vivo, 0.1 mg/kg; summary of the method: as §2
MCF7 [7] = test: Antiproliferative activity against human MCF7 cells at 1 uM after 72 hrs by [3H]thymidine incorporation assay; type: functional; summary of the method: as §1
Mus musculus [8] = test: Toxicity in NMRI mouse assessed as induction of calcemic effect at 100 ug/kg, ip daily for 7 consecutive days measured after day 7 by colorimetric assay; type: organism-based; settings: in vivo, 0.1 mg/kg; summary of the method: as §2
MCF7 [9] = test: Ratio of 1-alpha,25-(OH)2D3 to compound antiproliferative activity against human MCF7 cells at EC50 after 72 hrs by [3H]thymidine incorporation assay; type: functional
Mus musculus [10] = test: Toxicity in NMRI mouse assessed as increase in serum calcium level at 0.1 ug/kg, ip daily for 7 consecutive days measured after day 7 by colorimetric assay; type: organism-based; settings: in vivo, 0.0001 mg/kg; summary of the method: as §2
[11] = Toxicity in ip dosed NMRI mouse assessed as maximum tolerable dose inducing minimal increase in serum calcium level administered daily for 7 consecutive days measured after day 7 by colorimetric assay; type: organism-based; settings: in vivo

Row | Activity [1] | SMILES | Activity (MCF7 [2]) | other results
1 | 5% | C[C@H](CCCC(C)(C)O)[C@H]1CC[C@H]2/C(=C/C=C3\C[C@@H](O)[C@H](O)[C@@H](O)C3)CCC[C@]12C | 5% | –
2 | 20% and 10% | C[C@H](CCCC(C)(C)O)[C@H]1CC[C@H]2/C(=C/C=C3C[C@@H](O)C(O)[C@H](O)C3)CCC[C@]12C (stereo not given in full) [listing 1 of 2 here] | – | Ratio [3]: 5 and 10
3 | 0.4% | C[C@H](CCCC(C)(C)O)[C@H]1CC[C@H]2/C(=C/C=C3/C[C@@H](O)[C@H](O)[C@@H](O)C3)CCC[C@]12C | 5% | –
4 | 25% | C[C@H](CCCC(C)(C)O)[C@H]1CC[C@H]2/C(=C/C=C3\C[C@@H](O)[C@@H]4O[C@@H]4C3)CCC[C@]12C | 16% | Activity (Mus musculus [4]): Non-toxic
5 | 0.4% | C[C@H](CCCC(C)(C)O)[C@H]1CC[C@H]2/C(=C/C=C3/C[C@@H](O)[C@@H]4O[C@@H]4C3)CCC[C@]12C | 1% | Activity (Mus musculus [5]): Non-toxic
6 | – | [H][C@@]12CC[C@]([H])([C@H](C)CCCC(C)(C)O)[C@@]1(C)CCC/C2=C\C=C1\C[C@@H](O)[C@H](O)[C@H](O)C1 (stereo not given in full) | 20% | Activity (Mus musculus [6]): 13%; Activity (MCF7 [7]): 60%; Activity (Mus musculus [8]): Non-toxic; Ratio (MCF7 [9]): 5
7 | – | C=C1/C(=C\C=C2/CCC[C@]3(C)[C@@H]([C@H](C)CCCC(C)(C)O)CC[C@@H]23)C[C@@H](O)C[C@@H]1O [CALCITRIOL] | – | Activity (Mus musculus [10]): 27%; MTD at 7 days [11]: 0.0001 mg/kg/day
8 | – | C[C@H](CCCC(C)(C)O)[C@H]1CC[C@H]2/C(=C/C=C3C[C@@H](O)C(O)[C@H](O)C3)CCC[C@]12C (stereo not given in full) [listing 2 of 2 here] | 5% | –
